The test system of assay [1] is Actinobacillus pleuropneumoniae. The assay can be described thus: Antibacterial activity against Actinobacillus pleuropneumoniae after 48 hrs by CLSI protocol based broth microdilution assay. It counts as functional. An outline of the steps: (§1)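 Strains (B. subtilis PY79, P. peoriae LMG1611, S. aureus Newman, S. agalactiae ATCC27956, E. coli ATCC25922, P. aeruginosa PA14, P. fluorescens LMG1794, X. campestris Xg, A. pleuropneumoniae) were grown overnight in TSB at 30 °C with shaking, then suspended in Mueller-Hinton broth, final OD600 0.01. Twofold-series compound, 100 to 0.78 μM, from 20 mM DMSO stock. Incubated 48 h, 30 °C, 250 rpm; OD600 read; MIC.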
Background: Broth dilution looks for growth in wells or tubes with falling amounts of substance.

The test system of another assay is Escherichia coli. The assay can be described thus: Antibacterial activity against Escherichia coli after 48 hrs by CLSI protocol based broth microdilution assay. The assay is classed as functional. Summed up: as §1
The next assay deals with Pseudomonas aeruginosa. The assay can be described thus: Antibacterial activity against Pseudomonas aeruginosa after 48 hrs by CLSI protocol based broth microdilution assay. It counts as functional. Summed up:
as §1

A further assay has as its system Pseudomonas fluorescens. The assay can be described thus: Antibacterial activity against Pseudomonas fluorescens after 48 hrs by CLSI protocol based broth microdilution assay. It counts as functional. An outline of the steps: as §1
For a further assay, the system named is Xanthomonas campestris. Briefly: Antibacterial activity against Xanthomonas campestris after 48 hrs by CLSI protocol based broth microdilution assay. The assay is classed as functional. Summed up:
as §1

In another assay the test system is Bacillus subtilis. Briefly: Antibacterial activity against Bacillus subtilis after 48 hrs by CLSI protocol based broth microdilution assay. It counts as functional. An outline of the steps: as §1
Assay [2] can be described thus: Antibacterial activity against Paenibacillus peoriae after 48 hrs by CLSI protocol based broth microdilution assay. The assay is classed as functional. An outline of the steps: as §1
The subject of a further assay is Staphylococcus aureus. Briefly: Antibacterial activity against Staphylococcus aureus after 48 hrs by CLSI protocol based broth microdilution assay. The assay is classed as functional. Summed up:
as §1

A further assay relates to Streptococcus agalactiae. Briefly: Antibacterial activity against Streptococcus agalactiae after 48 hrs by CLSI protocol based broth microdilution assay. The assay is classed as functional. Summed up: as §1
In a further assay the test system is Cryptococcus neoformans. The assay can be described thus: Antifungal activity against Cryptococcus neoformans after 48 hrs by CLSI protocol based broth microdilution assay. The assay is classed as functional.
The test system of a further assay is Candida albicans. The assay can be described thus: Antifungal activity against Candida albicans after 48 hrs by CLSI protocol based broth microdilution assay. The assay is classed as functional.
In the next assay the test system is Aspergillus niger. The assay can be described thus: Antifungal activity against Aspergillus niger after 48 hrs by CLSI protocol based broth microdilution assay. The assay is classed as functional. An outline of the steps: (§2)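 Molds (A. niger, F. oxyporum, F. solani, Mucorales TM29) were grown 4 days at 25 °C on PDA, and spores were harvested in sterile water and counted by hemacytometer. Spores (2 × 10⁴ mL⁻¹) went into L-glutamine RPMI 1640, MOPS-buffered to pH 7.0, with serially diluted compound (top 100 μM). Incubated 2 days at room temperature; OD600 read; MIC.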

A further assay has as its system Fusarium oxysporum. The assay can be described thus: Antifungal activity against Fusarium oxysporum after 48 hrs by CLSI protocol based broth microdilution assay. The assay is classed as functional. Summed up: as §2
The subject of another assay is Fusarium solani. Briefly: Antifungal activity against Fusarium solani after 48 hrs by CLSI protocol based broth microdilution assay. The assay is classed as functional. Summed up:
as §2

The subject of the next assay is Mucorales. Briefly: Antifungal activity against Mucorales after 48 hrs by CLSI protocol based broth microdilution assay. The assay is classed as functional. An outline of the steps:
as §2

For assay [3], the system named is hmqA (Burkholderia ambifaria). The assay can be described thus: Inhibition of beta-galactosidase hmqA mutant (Burkholderia ambifaria) by lacZ reporter gene assay. (In general: A reporter such as luciferase makes a cellular process visible.)

Converted amounts (≈) assume the structure as drawn. The source made the active and inactive calls.

One may read the MIC as the smallest concentration in the dilution series that meets the test's criterion for growth inhibition. A higher MIC goes with a need for much substance. In the case of `CCCCCC/C=C/Cc1c(C)c(=O)c2ccccc2n1O`, the MIC in assay [1] came to 1.56 µM (≈ 0.467 µg/mL); against Escherichia coli it was 6.25 µM (≈ 1.87 µg/mL); against Pseudomonas aeruginosa, 12.5 µM (≈ 3.74 µg/mL); against Pseudomonas fluorescens, 25 µM (≈ 7.49 µg/mL); against Xanthomonas campestris, 12.5 µM (≈ 3.74 µg/mL); against Bacillus subtilis, 3.13 µM (≈ 0.937 µg/mL). The MIC in [2] is 1.56 µM (≈ 0.467 µg/mL); in the assay with Staphylococcus aureus, 1.56 µM (≈ 0.467 µg/mL); against Streptococcus agalactiae, 1.56 µM (≈ 0.467 µg/mL); in the assay with Cryptococcus neoformans, 6.25 µM (≈ 1.87 µg/mL); in the assay with Candida albicans it was more than 100 µM; against Aspergillus niger it was more than 100 µM. Further, the MIC in the assay with Fusarium oxysporum, with Fusarium solani and against Mucorales was more than 100 µM in each case.

On to `CCCCCC/C=C/Cc1[nH]c2ccccc2c(=O)c1C`, for which the MIC is 1.56 µM (≈ 0.442 µg/mL) in [1]; 100 µM (≈ 28.3 µg/mL) against Escherichia coli; more than 100 µM in the assay with Pseudomonas aeruginosa; 50 µM (≈ 14.2 µg/mL) against Pseudomonas fluorescens; 100 µM (≈ 28.3 µg/mL) against Xanthomonas campestris; 1.56 µM (≈ 0.442 µg/mL) against Bacillus subtilis. In addition, the MIC in [2] is 12.5 µM (≈ 3.54 µg/mL); against Staphylococcus aureus, 1.56 µM (≈ 0.442 µg/mL); against Streptococcus agalactiae, 1.56 µM (≈ 0.442 µg/mL); against Cryptococcus neoformans, 1.56 µM (≈ 0.442 µg/mL); in the assay on Candida albicans, more than 100 µM; with Aspergillus niger, more than 100 µM. For the same molecule, the MIC against Fusarium oxysporum amounted to 12.5 µM (≈ 3.54 µg/mL); in the assay on Fusarium solani, 6.25 µM (≈ 1.77 µg/mL); in the assay with Mucorales, 12.5 µM (≈ 3.54 µg/mL).

Take `CCCCC/C=C/Cc1[nH]c2ccccc2c(=O)c1C`: the MIC is 1.56 µM (≈ 0.42 µg/mL) in assay [1]; 100 µM (≈ 26.9 µg/mL) against Escherichia coli; 50 µM (≈ 13.5 µg/mL) in the assay on Pseudomonas aeruginosa; 25 µM (≈ 6.73 µg/mL) with Pseudomonas fluorescens; 100 µM (≈ 26.9 µg/mL) against Xanthomonas campestris; 1.56 µM (≈ 0.42 µg/mL) against Bacillus subtilis. For the same molecule, the MIC in assay [2] is 12.5 µM (≈ 3.37 µg/mL); with Staphylococcus aureus, 1.56 µM (≈ 0.42 µg/mL); in the assay on Streptococcus agalactiae, 1.56 µM (≈ 0.42 µg/mL); against Cryptococcus neoformans, 1.56 µM (≈ 0.42 µg/mL); with Candida albicans, more than 100 µM; with Aspergillus niger it was more than 100 µM. Further, the MIC in the assay on Fusarium oxysporum is more than 100 µM; against Fusarium solani, more than 100 µM; in the assay on Mucorales, 12.5 µM (≈ 3.37 µg/mL). For the same molecule, the outcome in [3] was Active.

On to `CCCC/C=C/Cc1c(C)c(=O)c2ccccc2n1O`, for which the MIC was determined as 1.56 µM (≈ 0.423 µg/mL) in [1]; 25 µM (≈ 6.78 µg/mL) in the assay with Escherichia coli; 50 µM (≈ 13.6 µg/mL) against Pseudomonas aeruginosa; 50 µM (≈ 13.6 µg/mL) in the assay with Pseudomonas fluorescens; 6.25 µM (≈ 1.7 µg/mL) in the assay on Xanthomonas campestris; 1.56 µM (≈ 0.423 µg/mL) in the assay on Bacillus subtilis. Moreover, the MIC in assay [2] is 1.56 µM (≈ 0.423 µg/mL); against Staphylococcus aureus, 1.56 µM (≈ 0.423 µg/mL); against Streptococcus agalactiae it was 1.56 µM (≈ 0.423 µg/mL); in the assay on Cryptococcus neoformans, 50 µM (≈ 13.6 µg/mL); with Candida albicans, more than 100 µM; against Aspergillus niger, more than 100 µM. Further, the MIC against Fusarium oxysporum, in the assay with Fusarium solani and in the assay with Mucorales was more than 100 µM throughout.

`CCCCC/C=C/Cc1c(C)c(=O)c2ccccc2n1O`: the MIC in assay [1] came to 1.56 µM (≈ 0.445 µg/mL); in the assay on Escherichia coli it was 6.25 µM (≈ 1.78 µg/mL); in the assay on Pseudomonas aeruginosa it was 25 µM (≈ 7.13 µg/mL); in the assay with Pseudomonas fluorescens, 25 µM (≈ 7.13 µg/mL); with Xanthomonas campestris, 3.13 µM (≈ 0.893 µg/mL); against Bacillus subtilis it was 1.56 µM (≈ 0.445 µg/mL). Also, the minimum inhibitory concentration (MIC) is 1.56 µM (≈ 0.445 µg/mL) in assay [2]; 1.56 µM (≈ 0.445 µg/mL) in the assay on Staphylococcus aureus; 1.56 µM (≈ 0.445 µg/mL) in the assay on Streptococcus agalactiae; 12.5 µM (≈ 3.57 µg/mL) against Cryptococcus neoformans; more than 100 µM against Candida albicans; more than 100 µM in the assay with Aspergillus niger. For the same molecule, the MIC against Fusarium oxysporum, against Fusarium solani and against Mucorales was more than 100 µM throughout.

For `CCCC/C=C/Cc1[nH]c2ccccc2c(=O)c1C`, the MIC is 3.13 µM (≈ 0.799 µg/mL) in assay [1]; 100 µM (≈ 25.5 µg/mL) against Escherichia coli; more than 100 µM in the assay on Pseudomonas aeruginosa; 25 µM (≈ 6.38 µg/mL) against Pseudomonas fluorescens; 100 µM (≈ 25.5 µg/mL) against Xanthomonas campestris; 1.56 µM (≈ 0.398 µg/mL) in the assay on Bacillus subtilis. The MIC in assay [2] was 12.5 µM (≈ 3.19 µg/mL); in the assay on Staphylococcus aureus, 1.56 µM (≈ 0.398 µg/mL); against Streptococcus agalactiae, 1.56 µM (≈ 0.398 µg/mL); in the assay on Cryptococcus neoformans, 3.13 µM (≈ 0.799 µg/mL); in the assay with Candida albicans, more than 100 µM; in the assay on Aspergillus niger it was more than 100 µM. Besides, the figures for the MIC against Fusarium oxysporum, in the assay on Fusarium solani and in the assay with Mucorales were 12.5 µM (≈ 3.19 µg/mL), more than 100 µM and 6.25 µM (≈ 1.6 µg/mL), respectively. For the same molecule, in [3], the result was Active.

Values taken from ChEMBL document CHEMBL4665692, “Synthesis and Antimicrobial Activity of Burkholderia-Related 4-Hydroxy-3-methyl-2-alkenylquinolines (HMAQs) and Their N-Oxide Counterparts” (2020).
